According to ChEMBL document CHEMBL1671747, “Efficacy and safety of intravenous peramivir for treatment of seasonal influenza virus infection” (Antimicrob Agents Chemother, 2010):
pIC50: −log10 of the molar value. Activity calls are given as the source filed them. The rule behind the calls is not given here.

Tests used:
[1] = system: Homo sapiens; assay: Toxicity in human patient infected with Influenza virus assessed as lymphocyte morphology abnormal at 300 mg, iv; format: organism-based; details: in vivo
How it was run: (§1)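 Adults with seasonal influenza received one intravenous infusion of peramivir (300 or 600 mg) or matching placebo; the median infusion lasted 0.63 h. Blood for haematology, including the white-cell differential, was taken at baseline and on days 3 and 14. Tests were run by blinded technicians. Adverse-event incidence in the 298-subject safety population was compared with placebo by Fisher's exact test.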

[2] = system: Homo sapiens; assay: Toxicity in human patient infected with Influenza virus assessed as monocyte at 600 mg, iv; format: organism-based; details: in vivo; how it was run: as §1
[3] = system: Homo sapiens; assay: Toxicity in human patient infected with Influenza virus assessed as decrease in total Protein at 600 mg, iv; format: organism-based; details: in vivo
How it was run: (§2)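 One IV dose of 300 or 600 mg or placebo was given to adults with influenza. Blood (hematology, biochemistry) and urine (including NAG, β2- and α1-microglobulin, protein) were sampled at baseline, day 3 and day 14 by blinded technicians. Adverse-event incidence versus placebo was compared by Fisher's exact test.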

[4] = system: Homo sapiens; assay: Toxicity in human patient infected with Influenza virus assessed as occurrence of nausea at 300 mg, iv; format: organism-based; details: in vivo
How it was run: (§3)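 In this randomized trial, subjects received a single intravenous infusion of peramivir (300 mg or 600 mg) or matching placebo; the median infusion lasted 0.63 h. Subjects were followed at visits on days 1, 2 (optional), 3, 5, 9 and 14. Adverse-event incidences across the 298 treated subjects were compared with placebo using Fisher's exact test.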

[5] = system: Homo sapiens; assay: Toxicity in human patient infected with Influenza virus assessed as lymphocyte morphology abnormal at 600 mg, iv; format: organism-based; details: in vivo; how it was run: as §1
[6] = system: Plasma; assay: Plasma concentration in human at 300 mg, iv; format: ADME
How it was run: (§4)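 Subjects received a single IV infusion of 300 or 600 mg (mean 5.0 or 10.0 mg/kg; median infusion 0.63 h). Plasma was sampled just before the infusion ended, and on days 2 and 3. Samples were deproteinized and run on C18 LC/MS-MS. Values are medians at end of infusion, 18–24 h and 36–48 h after infusion.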

[7] = system: Homo sapiens; assay: Toxicity in human patient infected with Influenza virus assessed as diarrhea at 600 mg, iv; format: organism-based; details: in vivo
How it was run: (§5)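 Adverse events were recorded after one IV dose of 300 or 600 mg or placebo in adults with influenza. Incidence in each peramivir group was compared with placebo by Fisher's exact test.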

[8] = system: Plasma; assay: Plasma concentration in human at 600 mg, iv; format: ADME; how it was run: as §4
[9] = system: Homo sapiens; assay: Toxicity in human patient infected with Influenza virus assessed as urine containing albumine at 300 mg, iv; format: organism-based; details: in vivo
How it was run: (§6)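 Subjects received a single intravenous peramivir dose (300 or 600 mg) or placebo, infused over a median of 0.63 h. Urinalysis covered protein, albumin and sediment, among other analytes. Urine was collected at baseline and on days 3 and 14 and tested by blinded technicians. Incidence in the safety population (n = 298 treated) was compared with placebo by Fisher's exact test.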

[10] = system: Homo sapiens; assay: Toxicity in human patient infected with Influenza virus assessed as beta-N-Acetyl-D-glucosaminidase at 300 mg, iv; format: organism-based; details: in vivo; how it was run: as §2
[11] = system: Homo sapiens; assay: Toxicity in human patient infected with Influenza virus assessed as increase in monocyte at 300 mg, iv; format: organism-based; details: in vivo; how it was run: as §1
[12] = system: Homo sapiens; assay: Toxicity in human patient infected with Influenza virus assessed as occurrence of nausea at 600 mg, iv; format: organism-based; details: in vivo; how it was run: as §3
[13] = system: Homo sapiens; assay: Toxicity in human patient infected with Influenza virus assessed as proteinuria at 600 mg, iv; format: organism-based; details: in vivo; how it was run: as §6
[14] = system: Influenza A virus; assay: Antiviral activity against Influenza A virus H1N1 infected in human patient assessed as alleviation time of symptoms at 300 mg, iv (reference value: 81.4 hrs); format: functional
[15] = system: Homo sapiens; assay: Toxicity in human patient infected with Influenza virus assessed as increase in blood bilirubin at 600 mg, iv; format: organism-based; details: in vivo; how it was run: as §2
[16] = system: Homo sapiens; assay: Toxicity in human patient infected with Influenza virus assessed as nasopharyngitis at 300 mg, iv; format: organism-based; details: in vivo; how it was run: as §3
[17] = system: Plasma; assay: Plasma concentration in human at 600 mg, iv after 36 to 48 hrs; format: ADME, organism-based; details: in vivo; how it was run: as §4
[18] = system: Homo sapiens; assay: Toxicity in human patient infected with Influenza virus assessed as decrease in white blood cell count at 600 mg, iv; format: organism-based; details: in vivo; how it was run: as §2
[19] = system: Influenza A virus; assay: Antiviral activity against Influenza A virus H3N2 infected in human patient assessed as alleviation time of symptoms at 600 mg, iv (reference value: 81 hrs); format: functional
[20] = system: Homo sapiens; assay: Toxicity in human patient infected with Influenza virus assessed as occurrence of bronchitis at 300 mg, iv; format: organism-based; details: in vivo; how it was run: as §3
[21] = system: Influenza A virus; assay: Antiviral activity against influenza A virus H1N1 infected in MDCK cells assessed as inhibition of neuraminidase activity by fluorimetric assay; format: functional, organism-based
How it was run: (§7)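 Viruses were isolated from baseline patient swabs on MDCK cells. Neuraminidase inhibition was measured by a standard fluorometric assay. IC50 came from plotting percent inhibition of neuraminidase activity against inhibitor concentration, reported as mean ± SD of three independent experiments.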

[22] = system: unidentified influenza virus; assay: Antiviral activity against Influenza virus infected in human patient assessed as reduction in fever at 600 mg, iv after 24 hrs; format: functional, organism-based
How it was run: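 A single IV dose of 300 or 600 mg or placebo was given to adults with seasonal influenza. The outcome was the proportion of subjects with postbaseline normal temperature (<37.0°C). Groups were compared by Mantel-Haenszel test stratified for smoking and baseline composite symptom score.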

[23] = system: Homo sapiens; assay: Toxicity in human patient infected with Influenza virus assessed as nausea at 600 mg, iv; format: organism-based; details: in vivo; how it was run: as §3
[24] = system: Influenza A virus; assay: Antiviral activity against Influenza A virus H3N2 infected in human patient assessed as alleviation time of symptoms at 300 mg, iv (reference value: 81 hrs); format: functional
[25] = system: Homo sapiens; assay: Toxicity in human patient infected with Influenza virus assessed as urine containing albumine at 600 mg, iv; format: organism-based; details: in vivo; how it was run: as §6
[26] = system: Homo sapiens; assay: Toxicity in human patient infected with Influenza virus assessed as diarrhea at 300 mg, iv; format: organism-based; details: in vivo; how it was run: as §5
[27] = system: Homo sapiens; assay: Toxicity in human patient infected with Influenza virus assessed as decrease in total Protein at 300 mg, iv; format: organism-based; details: in vivo; how it was run: as §2
[28] = system: Homo sapiens; assay: Toxicity in human patient infected with Influenza virus assessed as proteinuria at 300 mg, iv; format: organism-based; details: in vivo; how it was run: as §6
[29] = system: Influenza A virus; assay: Antiviral activity against Influenza A virus H1N1 infected in human patient assessed as alleviation time of symptoms at 600 mg, iv (reference value: 81.4 hrs); format: functional
[30] = system: Plasma; assay: Plasma concentration in human at 300 mg, iv after 18 to 24 hrs; format: ADME, organism-based; details: in vivo; how it was run: as §4
[31] = system: Homo sapiens; assay: Toxicity in human patient infected with Influenza virus assessed as increase in lymphocyte at 300 mg, iv; format: organism-based; details: in vivo; how it was run: as §2
[32] = system: Influenza B virus; assay: Antiviral activity against influenza B virus infected in MDCK cells assessed as inhibition of neuraminidase activity by fluorimetric assay; format: functional, organism-based; how it was run: as §7
[33] = system: Homo sapiens; assay: Toxicity in human patient infected with Influenza virus assessed as increase in alanine aminotransferase at 300 mg, iv; format: organism-based; details: in vivo; how it was run: as §2
[34] = system: Homo sapiens; assay: Toxicity in human patient infected with Influenza virus assessed as increase in blood glucose at 600 mg, iv; format: organism-based; details: in vivo; how it was run: as §2
[35] = system: Homo sapiens; assay: Toxicity in human patient infected with Influenza virus assessed as decrease in white blood cell count at 300 mg, iv; format: organism-based; details: in vivo; how it was run: as §2

CCC(CC)[C@H](NC(C)=O)[C@@H]1[C@H](O)[C@@H](C(=O)O)C[C@H]1NC(=N)N [PERAMIVIR ANHYDROUS]
Activity [1]: Toxic
Activity [2]: Toxic
Activity [3]: Toxic
Activity [4]: 3%
Activity [5]: Toxic
Cp [6]: 18100 ng/mL
Activity [7]: Toxic
Cp [8]: 36300 ng/mL
Activity [9]: Toxic
Activity [10]: Toxic
Activity [11]: Toxic
Activity [12]: 6.1%
Activity [13]: Toxic
Time [14]: 52.5 h
Activity [15]: Toxic
Activity [16]: Toxic
Cp [17]: 10.7 ng/mL
Activity [18]: Toxic
Time [19]: 50.5 h
Activity [20]: 3%
pIC50 [21]: 8.03
Activity [22]: Active
Activity [23]: Toxic
Time [24]: 76.1 h
Activity [25]: Toxic
Activity [26]: Toxic
Activity [27]: Toxic
Activity [28]: Toxic
Time [29]: 62.6 h
Cp [30]: 14.8 ng/mL
Activity [31]: Toxic
pIC50 [32]: 8.52
Activity [33]: Toxic
Activity [34]: Toxic
Activity [35]: Toxic
